Numbered stars: 1 amine (or outer) side, 2 acyl side, 3 side chain; on linkers, the order of the positions; unused ones are H or OH. Bridge positions count the residues as written; N and C are the ends. Square brackets hold non-standard residues; d marks the D form. Peptide text beside a SMILES is read from it. * marks the point of attachment. X5 = CC(C)CCNCCC[C@H](N[*:1])C(=O)[*:2]; Ala(2-furyl) = N[C@@H](Cc1ccco1)C(=O)O; Ala(cPent) = N[C@@H](CC1CCCC1)C(=O)O; Orn(iPr) = CC(C)NCCC[C@H](N)C(=O)O; Dab(iPr) = CC(C)NCC[C@H](N)C(=O)O; 3Pal = N[C@@H](Cc1cccnc1)C(=O)O; 2Thi = N[C@@H](Cc1cccs1)C(=O)O; Aad = N[C@@H](CCCC(=O)O)C(=O)O; Cha = N[C@@H](CC1CCCCC1)C(=O)O; Orn = NCCC[C@H](N)C(=O)O; Dab = NCC[C@H](N)C(=O)O; Ac4c = NC1(C(=O)O)CCC1; Dap = NC[C@H](N)C(=O)O; X2 = CC(O)CN*
Tests used:
Vasopressin V1a receptor = Vasopressin V1a receptor (Homo sapiens, UniProt P37288); assay: Agonist activity at recombinant human vasopressin V1a receptor expressed in HEK293 cells by luciferase reporter gene assay; type: functional, cell-based; conditions: read-out: EC50
Homo sapiens [1] = organism: Homo sapiens; assay: Selectivity ratio of EC50 for human vasopressin V1b receptor to EC50 for human vasopressin V1a receptor
Oxytocin receptor = molecular target: T1, Oxytocin receptor (Homo sapiens, UniProt P30559); assay: Agonist activity at human OT receptor expressed in CHO-K1 cells by luciferase reporter gene assay; type: functional, cell-based
T1 sequence (P30559 whole entry): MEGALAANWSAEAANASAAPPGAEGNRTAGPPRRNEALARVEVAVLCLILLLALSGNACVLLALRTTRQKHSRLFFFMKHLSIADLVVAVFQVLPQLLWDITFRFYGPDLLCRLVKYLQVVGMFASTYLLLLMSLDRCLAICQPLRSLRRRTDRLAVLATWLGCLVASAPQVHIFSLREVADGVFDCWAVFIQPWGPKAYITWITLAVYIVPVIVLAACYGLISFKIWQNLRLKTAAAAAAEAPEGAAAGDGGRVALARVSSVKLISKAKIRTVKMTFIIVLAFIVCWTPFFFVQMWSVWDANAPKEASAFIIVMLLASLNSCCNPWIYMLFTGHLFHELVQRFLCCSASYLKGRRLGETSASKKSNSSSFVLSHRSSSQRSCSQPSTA

Homo sapiens [2] = organism: Homo sapiens; assay: Selectivity ratio of EC50 for human oxytocin receptor to EC50 for human vasopressin V1a receptor
[3] = molecular target: Vasopressin V1a/V2 (Homo sapiens) (UniProt P30518+P37288); assay: Selectivity ratio of EC50 for human vasopressin V2 receptor to EC50 for human vasopressin V1a receptor
Vasopressin V2 receptor = Vasopressin V2 receptor (Homo sapiens, UniProt P30518); assay: Agonist activity at recombinant human vasopressin V2 receptor expressed in HEK293 cells by luciferase reporter gene assay; type: functional, cell-based
Vasopressin V1b receptor = molecular target: T2, Vasopressin V1b receptor (Homo sapiens, UniProt P47901); assay: Agonist activity at recombinant human vasopressin V1b receptor expressed in Flp-In-293 cells by luciferase reporter gene assay; type: functional, cell-based; conditions: read-out: EC50
T2 sequence (P47901 whole entry): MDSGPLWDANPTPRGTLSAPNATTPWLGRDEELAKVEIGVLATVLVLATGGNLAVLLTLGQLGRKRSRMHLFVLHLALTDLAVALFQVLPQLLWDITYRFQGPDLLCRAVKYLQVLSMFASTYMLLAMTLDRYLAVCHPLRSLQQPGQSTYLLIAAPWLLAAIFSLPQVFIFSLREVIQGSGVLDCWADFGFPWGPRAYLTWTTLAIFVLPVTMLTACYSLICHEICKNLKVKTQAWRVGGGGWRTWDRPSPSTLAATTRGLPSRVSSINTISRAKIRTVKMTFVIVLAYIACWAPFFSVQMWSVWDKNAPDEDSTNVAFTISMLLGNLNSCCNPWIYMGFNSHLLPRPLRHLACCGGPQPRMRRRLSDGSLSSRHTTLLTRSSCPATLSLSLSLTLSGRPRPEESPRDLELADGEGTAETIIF
Procedure, shortened: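 Reporter gene assays in HEK293 cells transiently cotransfected with V1a (human or rat) or human V2 receptor vector plus NFAT-luciferase (V1a) or CRE-luciferase (V2) reporter; V1b in Flp-In-293 stably expressing receptor, OT in CHO-K1 stably expressing receptor, both transiently transfected with NFAT-luciferase. Two days post-transfection, peptides added for 5 h at 37 °C, lysis with luciferin, luminescence read.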

Chain of Vasopressin V2 receptor (P30518 whole entry): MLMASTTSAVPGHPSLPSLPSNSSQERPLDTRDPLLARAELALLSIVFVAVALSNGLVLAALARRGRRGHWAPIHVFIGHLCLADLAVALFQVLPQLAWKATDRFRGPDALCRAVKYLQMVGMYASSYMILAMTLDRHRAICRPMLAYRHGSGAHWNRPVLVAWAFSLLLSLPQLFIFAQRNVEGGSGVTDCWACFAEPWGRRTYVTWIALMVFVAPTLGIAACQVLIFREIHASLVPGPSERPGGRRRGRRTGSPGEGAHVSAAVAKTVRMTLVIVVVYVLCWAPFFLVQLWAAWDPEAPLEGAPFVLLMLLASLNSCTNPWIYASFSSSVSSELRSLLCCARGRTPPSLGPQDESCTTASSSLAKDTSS
Chain of Vasopressin V1a/V2 (Homo sapiens) (P30518 whole entry, looked up): as the sequence (P30518 whole entry) above
Chain of Vasopressin V1a/V2 (Homo sapiens) (P37288 whole entry, looked up): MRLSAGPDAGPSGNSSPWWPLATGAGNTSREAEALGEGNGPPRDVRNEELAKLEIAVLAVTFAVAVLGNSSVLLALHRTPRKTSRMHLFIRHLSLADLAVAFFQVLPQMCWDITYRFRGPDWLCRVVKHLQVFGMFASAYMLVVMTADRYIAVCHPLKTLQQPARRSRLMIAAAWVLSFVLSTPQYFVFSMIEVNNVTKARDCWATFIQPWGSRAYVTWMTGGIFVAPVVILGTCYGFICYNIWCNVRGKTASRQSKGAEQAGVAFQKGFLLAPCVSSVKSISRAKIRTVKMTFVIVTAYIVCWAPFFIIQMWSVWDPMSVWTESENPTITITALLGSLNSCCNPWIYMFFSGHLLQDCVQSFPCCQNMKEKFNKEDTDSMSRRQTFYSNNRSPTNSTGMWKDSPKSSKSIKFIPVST
Chain of Vasopressin V1a receptor (P37288 whole entry): as the sequence (P37288 whole entry, looked up) above

EC50 (Vasopressin V1a receptor) | Ratio EC50 (Homo sapiens [1]) | EC50 (Oxytocin receptor; cho-k1, read-out: EC50) | EC50 (Oxytocin receptor; read-out: pEC50 (converted)) | Ratio EC50 (Homo sapiens [2]) | Ratio EC50 [3] | EC50 (Vasopressin V2 receptor; read-out: EC50) | EC50 (Vasopressin V1b receptor) | EC50 (Vasopressin V2 receptor; hek293, read-out: EC50) | EC50 (Vasopressin V2 receptor; read-out: pEC50 (converted)) | EC50 (Oxytocin receptor; read-out: EC50) | Structure (SMILES)
18 nM | 53 | > 10000 nM | > 10000 nM | > 550 | 61 | 1100 nM | 960 nM |  |  |  | CC[C@H](C)[C@@H]1NC(=O)[C@H](Cc2ccccc2)NC(=O)[C@@H](N)CSSC[C@@H](C(=O)N2CCC[C@H]2C(=O)N[C@@H](CCNC(C)C)C(=O)NCC(N)=O)NC(=O)[C@H](CC(N)=O)NC(=O)[C@H](CCCC(N)=O)NC1=O (H-CFI[Aad](NH2)NCP[Dab(iPr)]G-NH2; disulfide 1-6)
10 nM | 53 | > 10000 nM | > 10000 nM | > 1000 | > 1000 |  | 530 nM | > 10000 nM | > 10000 nM |  | CC[C@H](C)[C@@H]1NC(=O)[C@H](Cc2ccco2)NC(=O)[C@@H](N)CSSC[C@@H](C(=O)N2CCC[C@H]2C(=O)N[C@@H](CCCN)C(=O)NCC(N)=O)NC(=O)[C@H](CC(N)=O)NC(=O)[C@H](CC(N)=O)NC1=O (H-C[Ala(2-furyl)]INNCP[Orn]G-NH2; disulfide 1-6)
7.9 nM | 13 | > 10000 nM | > 10000 nM | > 1200 | > 1200 |  | 110 nM | > 10000 nM | > 10000 nM |  | CC[C@H](C)[C@@H]1NC(=O)C2(CCC2)NC(=O)[C@@H](N)CSSC[C@@H](C(=O)N2CCC[C@H]2C(=O)N[C@@H](CCCN)C(=O)NCC(N)=O)NC(=O)[C@H](CC(N)=O)NC(=O)[C@H](CC(N)=O)NC1=O (H-C[Ac4c]INNCP[Orn]G-NH2; disulfide 1-6)
3.2 nM | 43 | > 10000 nM | > 10000 nM | > 3100 | > 3100 |  | 140 nM | > 10000 nM | > 10000 nM |  | CC[C@H](C)[C@@H]1NC(=O)[C@H](CC2CCCCC2)NC(=O)[C@@H](N)CSSC[C@@H](C(=O)N2CCC[C@H]2C(=O)N[C@@H](CCCN)C(=O)NCC(N)=O)NC(=O)[C@H](CC(N)=O)NC(=O)[C@H](CC(N)=O)NC1=O (H-C[Cha]INNCP[Orn]G-NH2; disulfide 1-6)
14 nM | 18 |  |  | 61 | > 710 |  | 260 nM | > 10000 nM | > 10000 nM | 860 nM | CC[C@H](C)[C@@H]1NC(=O)[C@H](Cc2cccs2)NC(=O)[C@@H](N)CSSC[C@@H](C(=O)N2CCC[C@H]2C(=O)N[C@@H](CCCNC(C)C)C(=O)NCC(N)=O)NC(=O)[C@H](CC(N)=O)NC(=O)[C@H](CC(N)=O)NC1=O (H-C[2Thi]INNCP[Orn(iPr)]G-NH2; disulfide 1-6)
5.2 nM | 5.3 | > 10000 nM | > 10000 nM | > 1900 | > 1900 |  | 28 nM | > 10000 nM | > 10000 nM |  | CC[C@H](C)[C@@H]1NC(=O)[C@H](Cc2ccccc2)NC(=O)[C@@H](N)CSSC[C@@H](C(=O)N2CCC[C@H]2C(=O)N[C@@H](CCCN)C(=O)NCC(N)=O)NC(=O)[C@H](CC(N)=O)NC(=O)[C@H](CC(=O)NCC(C)O)NC1=O (stereo partly specified) (H-CFID(X2)NCP[Orn]G-NH2; disulfide 1-6)
15 nM | 14 | > 10000 nM | > 10000 nM | > 660 | > 660 |  | 220 nM | > 10000 nM | > 10000 nM |  | CC[C@H](C)[C@@H]1NC(=O)[C@H](Cc2cccs2)NC(=O)[C@@H](N)CSSC[C@@H](C(=O)N2CCC[C@H]2C(=O)N[C@@H](CCCN)C(=O)NCC(N)=O)NC(=O)[C@H](CC(N)=O)NC(=O)[C@H](CC(N)=O)NC1=O (H-C[2Thi]INNCP[Orn]G-NH2; disulfide 1-6)
2.2 nM | 95 |  |  | 47 | 150 | 330 nM | 210 nM |  |  | 105 nM | CC[C@H](C)[C@@H]1NC(=O)[C@H](Cc2ccco2)NC(=O)[C@@H](N)CSSC[C@@H](C(=O)N2CCC[C@H]2C(=O)N[C@@H](CCN)C(=O)NCC(N)=O)NC(=O)[C@H](CC(N)=O)NC(=O)[C@H](CCC(N)=O)NC1=O (H-C[Ala(2-furyl)]IQNCP[Dab]G-NH2; disulfide 1-6)
7.7 nM | 15 | > 10000 nM | > 10000 nM | > 1200 | > 1200 |  | 120 nM | > 10000 nM | > 10000 nM |  | CC[C@H](C)[C@@H]1NC(=O)[C@H](CC2CCCC2)NC(=O)[C@@H](N)CSSC[C@@H](C(=O)N2CCC[C@H]2C(=O)N[C@@H](CCCN)C(=O)NCC(N)=O)NC(=O)[C@H](CC(N)=O)NC(=O)[C@H](CC(N)=O)NC1=O (H-C[Ala(cPent)]INNCP[Orn]G-NH2; disulfide 1-6)
12 nM | 42 | > 10000 nM | > 10000 nM | > 830 | > 830 |  | 510 nM | > 10000 nM | > 10000 nM |  | CC[C@H](C)[C@@H]1NC(=O)[C@H](Cc2cccs2)NC(=O)[C@@H](N)CSSC[C@@H](C(=O)N2CCC[C@H]2C(=O)N[C@@H](CCN)C(=O)NCC(N)=O)NC(=O)[C@H](CC(N)=O)NC(=O)[C@H](CC(N)=O)NC1=O (H-C[2Thi]INNCP[Dab]G-NH2; disulfide 1-6)
15 nM | 120 |  |  | 64 | > 660 |  | 1800 nM | > 10000 nM | > 10000 nM | 970 nM | CC[C@H](C)[C@@H]1NC(=O)[C@H](Cc2ccco2)NC(=O)[C@@H](N)CSSC[C@@H](C(=O)N2CCC[C@H]2C(=O)N[C@@H](CCCNC(C)C)C(=O)NCC(N)=O)NC(=O)[C@H](CC(N)=O)NC(=O)[C@H](CC(N)=O)NC1=O (H-C[Ala(2-furyl)]INNCP[Orn(iPr)]G-NH2; disulfide 1-6)
6 nM | 9.8 |  | 174 nM | > 1600 | 35 | 210 nM | 59 nM |  |  | > 10000 nM | CC[C@H](C)[C@@H]1NC(=O)[C@H](Cc2ccccc2)NC(=O)[C@@H](N)CSSC[C@@H](C(=O)N2CCC[C@H]2C(=O)N[C@@H](CCCN)C(=O)NCC(N)=O)NC(=O)[C@H](CC(N)=O)NC(=O)[C@H](CCC(=O)NC)NC1=O (H-CFIE(NHMe)NCP[Orn]G-NH2; disulfide 1-6)
30 nM | 6.6 | > 10000 nM | > 10000 nM | > 330 | > 330 |  | 200 nM | > 10000 nM | > 10000 nM |  | CC[C@H](C)[C@@H]1NC(=O)[C@H](Cc2cccnc2)NC(=O)[C@@H](N)CSSC[C@@H](C(=O)N2CCC[C@H]2C(=O)N[C@@H](CCN)C(=O)NCC(N)=O)NC(=O)[C@H](CC(N)=O)NC(=O)[C@H](CCC(N)=O)NC1=O (H-C[3Pal]IQNCP[Dab]G-NH2; disulfide 1-6)
30 nM | 7 | > 10000 nM | > 10000 nM | > 330 | 24 | 720 nM | 210 nM |  |  |  | CC[C@H](C)[C@@H]1NC(=O)[C@H](Cc2ccccc2)NC(=O)[C@@H](N)CSSC[C@@H](C(=O)N2CCC[C@H]2C(=O)N[C@@H](CN)C(=O)NCC(N)=O)NC(=O)[C@H](CC(N)=O)NC(=O)[C@H](CCC(N)=O)NC1=O (H-CFIQNCP[Dap]G-NH2; disulfide 1-6)

Structure (SMILES) | EC50 (Vasopressin V1a receptor) | Ratio EC50 (Homo sapiens [1]) | EC50 (Oxytocin receptor; cho-k1, read-out: EC50) | EC50 (Oxytocin receptor; read-out: pEC50 (converted)) | Ratio EC50 (Homo sapiens [2]) | Ratio EC50 [3] | EC50 (Vasopressin V2 receptor; read-out: EC50) | EC50 (Vasopressin V1b receptor) | EC50 (Vasopressin V2 receptor; hek293, read-out: EC50) | EC50 (Vasopressin V2 receptor; read-out: pEC50 (converted)) | EC50 (Oxytocin receptor; read-out: EC50)
CC[C@H](C)[C@@H]1NC(=O)[C@H](Cc2ccccc2)NC(=O)[C@@H](N)CSSC[C@@H](C(=O)N2CCC[C@H]2C(=O)N[C@@H](CCCNCCC(C)C)C(=O)NCC(N)=O)NC(=O)[C@H](CC(N)=O)NC(=O)[C@H](CCC(N)=O)NC1=O (H-CFIQNCP[X5]G-NH2; disulfide 1-6) | 0.82 nM | 120 |  |  | 53 | 230 | 190 nM | 100 nM |  |  | 44 nM

From ChEMBL document CHEMBL1817572, “New, potent, selective, and short-acting peptidic V1a receptor agonists” (J Med Chem, 2011)
